The text below walks through data of ChEMBL document CHEMBL1135654, “Antitumor agents. 1. Synthesis, biological evaluation, and molecular modeling of 5H-pyrido[3,2-a]phenoxazin-5-one, a compound with potent antiproliferative activity” (J Med Chem, 2002).

Assay [1] deals with CCRF-CEM. Kind of assay: Compound concentration required to reduce the cell proliferation of human acute T-lymphoblastic leukemia CCRF-CEM cells by 50%, using MTT method. It is filed as functional, cell-based. The procedure, abridged:
(§1)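 Leukemia/lymphoma cells in exponential growth resuspended at 1 × 10^5 cells/mL in RPMI 1640 (10% FCS, antibiotics) with serial dilutions of drug (DMSO stock 200 µM diluted in medium). Viability by MTT after 96 h at 37 °C, 5% CO2. Growth expressed as % of untreated controls; IC50 by linear regression. Controls underwent ≥3 rounds of multiplication. Mean of three independent determinations.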
On the technique in general: Tetrazolium dyes change colour on reduction, which living cells bring about.

The subject of assay [2] is MT4. Kind of assay: Compound concentration required to reduce the cell proliferation of human CD4+T cells by 50%, using MTT method. It is filed as functional, cell-based. The procedure, abridged:
as §1

For assay [3], the system named is HEp-2. Briefly: Compound concentration required to reduce the cell proliferation of larynx carcinoma cells by 50%, using MTT method. In kind it is functional, cell-based. As to conditions: Homo sapiens. A digest of the protocol: (§2)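 Solid-tumor cells in exponential growth seeded at 5 × 10^4 cells/mL in their own medium with 10% FCS, allowed to adhere 16 h, then serially diluted drug added (DMSO stock 200 µM diluted in medium). MTT viability read 4 days later, 37 °C, 5% CO2. IC50 by linear regression from % of untreated control growth. Three independent determinations.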

In assay [4] the test system is CCRF-SB. Kind of assay: Compound concentration required to reduce the cell proliferation of human acute B-lymphoblastic leukemia CCRF-SB cells by 50%, using MTT method. It is filed as functional, cell-based. A digest of the protocol:
as §1

The subject of assay [5] is HeLa. Kind of assay: Compound concentration required to reduce the cell proliferation of cervix carcinoma Hela cells by 50%, using MTT method. It is filed as functional, cell-based. The conditions noted are these: Homo sapiens. The procedure, abridged: as §2
The test system of assay [6] is HeLa. Kind of assay: Compound concentration required to reduce the cell proliferation of cervix carcinoma Hela cells by 50%, using MTT method. The conditions noted are these: Homo sapiens. It is filed as functional, cell-based. The procedure, abridged: as §2
Assay [7] deals with CCRF-CEM. Kind of assay: Compound concentration required to reduce the cell proliferation of human acute T-lymphoblastic leukemia CCRF-CEM cells by 50%, using MTT method. It is filed as functional, cell-based. The procedure, abridged:
as §1

The subject of assay [8] is CCRF-SB. Briefly: Compound concentration required to reduce the cell proliferation of human acute B-lymphoblastic leukemia CCRF-SB cells by 50%, using MTT method. In kind it is functional, cell-based. A digest of the protocol:
as §1

For assay [9], the system named is MT4. Kind of assay: Compound concentration required to reduce the cell proliferation of human CD4+T cells by 50%, using MTT method. It is filed as functional, cell-based. A digest of the protocol:
as §1

The test system of assay [10] is HEp-2. Kind of assay: Compound concentration required to reduce the cell proliferation of larynx carcinoma cells by 50%, using MTT method. As to conditions: Homo sapiens. It is filed as functional, cell-based. The procedure, abridged: as §2
The nature of assay [11]: Effect on the proliferation Wild -type and Drug- resistant KB subclones passaged in the presence of vincristine 0.02 uM. In kind it is functional, Homo sapiens. A digest of the protocol:
(§3)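 Cells seeded at 5 × 10^4 cells/mL, adhered 16 h, exposed to serial drug dilutions; MTT after 4 days. IC50 by linear regression versus untreated controls; mean ± SD of three independent determinations.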

In assay [12] the test system is HEp-2. Kind of assay: Antitumor activity against larynx carcinoma Hep-2 cells. In kind it is functional, cell-based. The conditions noted are these: Homo sapiens. The procedure, abridged: as §2
Another assay relates to HepG2. Kind of assay: Antitumor activity against human hepatocellular carcinoma HepG2 cells. It is filed as functional, cell-based. A digest of the protocol: as §2
A further assay has as its system HT-29. Kind of assay: Antitumor activity against human colon adenocarcinoma HT-29 cells. It is filed as functional, cell-based. The procedure, abridged: as §2
The test system of assay [13] is Panel leukemia (Carcinoma cell lines). Kind of assay: Cytotoxicity for lymphoblastoid cell lines. In kind it is functional. The conditions noted are these: Homo sapiens.
The next assay relates to MCF7. Kind of assay: Antitumor activity against human breast adenocarcinoma MCF-7 cells. In kind it is functional, cell-based. The procedure, abridged:
as §2

Assay [14] concerns MT4. Briefly: Antitumor activity against […] human acute T-lymphoblastic leukemia MT-4 cells. In kind it is functional, cell-based. A digest of the protocol:
as §1

Assay [15] can be described thus: Compound concentration required to reduce the cell proliferation of Wild type and Drug- resistant KB subclones passaged in the presence of doxorubicin 0.09 uM by 50%. In kind it is functional. The conditions noted are these: Homo sapiens. A digest of the protocol: as §3
For another assay, the system named is C8166. Kind of assay: Antitumor activity against […] human acute T-lymphoblastic leukemia C8166 cells. It is filed as functional, cell-based. The procedure, abridged: as §1
The nature of assay [16]: (§4) Cytotoxicity for Peripheral blood Lymphocytes. In kind it is functional. The conditions noted are these: Homo sapiens. A digest of the protocol: (§5)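 Human PBL from HIV-negative donors, isolated on Ficoll-Hypaque. Resting cells (1 × 10^6/mL) exposed up to 3 days to serial drug dilutions, washed, PHA-stimulated 24 h, diluted to 1 × 10^5/mL with PHA and IL-2, viability read after 6 days at 37 °C. Alternatively, PBL stimulated with PHA (2.5 µg/mL) 24 h, then grown with PHA, IL-2 (50 U/mL) and drug, and viable cells counted at day 6. Mean ± SD, three experiments.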

The next assay concerns 5637. Kind of assay: Antitumor activity against human bladder carcinoma 5637 cells. It is filed as functional, cell-based. The procedure, abridged:
as §2

A further assay relates to IMR-32. Kind of assay: Antitumor activity against human neuroblastoma IMR32 cells. It is filed as functional, cell-based. A digest of the protocol:
as §2

Assay [17] concerns CCRF-SB. Briefly: Antitumor activity against human acute B-lymphoblastic leukemia CCRF-SB cells. In kind it is functional, cell-based. A digest of the protocol: as §1
Another assay concerns CRL-7065 cell line. Kind of assay: Antitumor activity against human foreskin fibroblasts CRL7065 cells. In kind it is functional, cell-based. The procedure, abridged: as §2
The next assay relates to SK-MEL-28. Kind of assay: Antitumor activity against human skin melanoma […] cells. In kind it is functional, cell-based. The procedure, abridged:
as §2

The nature of assay [18]: Compound concentration required to reduce the cell proliferation of Wild type and drug-resistant KB subclones passaged in the presence of etoposide 7 uM by 50%. It is filed as functional. The conditions noted are these: Homo sapiens. The procedure, abridged: as §3
The test system of another assay is SK-MES-1. Kind of assay: Antitumor activity against human lung squamous carcinoma SK-MES-1 cells. In kind it is functional, cell-based. A digest of the protocol: as §2
Assay [19] deals with HeLa. Kind of assay: Antitumor activity against cervix carcinoma Hela cells. It is filed as functional, cell-based. As to conditions: Homo sapiens. A digest of the protocol: as §2
Assay [20] is described as follows: Compound concentration required to reduce the cell proliferation of Wild type and Drug- resistant human nasopharyngeal carcinoma KB cells by 50%. In kind it is functional, cell-based. A digest of the protocol: as §3
For assay [21], the system named is MT4. Briefly: Antitumor activity against human CD4+T cells expressing the TAT gene of HTLV-1 MT-4 cells. It is filed as functional, cell-based. A digest of the protocol:
as §1

The next assay deals with ACHN. Briefly: Antitumor activity against human renal adenocarcinoma ACHN cells. It is filed as functional, cell-based. The procedure, abridged: as §2
The test system of assay [22] is CCRF-CEM. Briefly: Antitumor activity against human acute T-lymphoblastic leukemia CCRF-CEM cells. It is filed as functional, cell-based. The procedure, abridged:
as §1

Assay [23] has as its system WIL2-NS. Kind of assay: Anti tumor activity against human splenic B-lympho blastoid Wil2-NS cells. It is filed as functional, cell-based. The procedure, abridged:
as §1

The next assay relates to DU-145. Kind of assay: Antitumor activity against human prostate carcinoma DU145 cells. It is filed as functional, cell-based. A digest of the protocol: as §2
The nature of assay [24]: as §4. In kind it is functional. The conditions noted are these: Homo sapiens. A digest of the protocol: as §5
This is another data set of the same source.

The test system of another assay is Raji. Briefly: Antitumor activity against human Burkitt lym phoma Raji cells. It is filed as functional, cell-based. The procedure, abridged:
as §1

The subject of the next assay is MOLT-4. Kind of assay: Antitumor activity against human acute T-lymphoblastic leukemia MOLT-4 cells. In kind it is functional, cell-based.
A further assay deals with G-361. Briefly: Antitumor activity against human skin melanoma G-361 cells. It is filed as functional, cell-based. The procedure, abridged:
as §2

Assay [25] concerns WIL2-NS. Briefly: Antitumor activity against human splenic B-lympho blastoid Wil2-NS cells. It is filed as functional, cell-based. The procedure, abridged:
as §1

A word on the IC50: it is the concentration that gives 50% inhibition. Take `Nc1cc2nc3ccccc3oc-2cc1=O`: the IC50 was found to be 2000 nM in the assay on CCRF-CEM [1]; 1200 nM in the assay with MT4 [2]; 1800 nM in the assay on HEp-2 [3]; 1000 nM in the assay on CCRF-SB [4]; 2700 nM in the assay on HeLa [5].
Turning to `O=c1ccc2nc3ccccc3oc-2c1`, the IC50 was found to be 13000 nM with HeLa [6]; 19000 nM with CCRF-CEM [7]; 9000 nM in the assay with CCRF-SB [8]; 11000 nM in the assay with MT4 [9]; 14200 nM in the assay on HEp-2 [10].
In general, CC50 refers to the concentration at which the toxic effect on the cells reaches its halfway point. A high value points to better tolerance by the cells. As for `O=c1cc2oc3ccccc3nc-2c2cccnc12`, the IC50 is 60 nM in assay [11]; 40 nM in the assay on HEp-2 [12]; 50 nM in the assay with HepG2; 250 nM with HT-29; 230 nM in the assay on MCF7; 10 nM with MT4 [14]. For the same compound, the IC50 is 40 nM in assay [15]; 100 nM with C8166; 10 nM with 5637; 10 nM in the assay with IMR-32; 9 nM with CCRF-SB [17]; 500 nM in the assay with CRL-7065 cell line. For the same compound, the IC50 amounted to 210 nM in the assay on SK-MEL-28; 20 nM in assay [18]; 40 nM in the assay with SK-MES-1; 200 nM in the assay on HeLa [19]; 100 nM in assay [20]; 10 nM in the assay on MT4 [21]. The IC50 was 10 nM with ACHN; 10 nM in the assay with CCRF-CEM [22]; 50 nM in the assay with WIL2-NS [23]; 40 nM with DU-145; 40 nM with Raji; 40 nM in the assay on MOLT-4. The same compound showed an IC50 in the assay on G-361 of 10 nM. Also, the CC50 in assay [13] is 40 nM; in assay [16] it was 30 nM; in assay [24] it was 5000 nM.
With `CC(=O)Nc1cc2nc3ccccc3oc-2cc1=O`, the IC50 in the assay on HeLa [6] is 8200 nM; with CCRF-CEM [7], more than 50000 nM; in the assay on CCRF-SB [8], 3600 nM; with MT4 [9] it was 9500 nM; with HEp-2 [10] it was 1400 nM.
As for `O=c1cc2sc3ccccc3nc-2c2cccnc12`, the half-inhibitory concentration (IC50) in the assay on HEp-2 [12] came out at 100 nM; in the assay on HepG2, 110 nM; in the assay with HT-29 it was 10000 nM; in the assay on MCF7 it was 650 nM; in the assay on MT4 [14], 80 nM; in the assay on C8166, 410 nM. Besides, the IC50 in the assay with 5637 is 150 nM; in the assay on IMR-32 it was 530 nM; in the assay with CCRF-SB [17] it was 80 nM; in the assay with CRL-7065 cell line it was 810 nM; with SK-MEL-28, 810 nM; with SK-MES-1, 800 nM. Also, the IC50 in the assay with HeLa [19] amounted to 600 nM; with MT4 [21] it was 80 nM; with ACHN, 1920 nM; with WIL2-NS [25] it was 150 nM; with CCRF-CEM [22] it was 70 nM; with DU-145, 610 nM. Besides, the IC50 in the assay on Raji worked out at 30 nM; in the assay on MOLT-4, 140 nM; with G-361, 220 nM.
